Experimental data as given in ChEMBL document CHEMBL3286255, “Rational design and synthesis of novel thiazolidin-4-ones as non-nucleoside HIV-1 reverse transcriptase inhibitors” (Bioorg Med Chem, 2014).

Tests used:
[1] = system: Human immunodeficiency virus; test: Inhibition of HIV reverse transcriptase at 100 ug/ml after 1 hr by ELISA relative to control
Method in brief: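 Kit ELISA for HIV RT. Template/primer, biotin- and DIG-labelled dNTPs and RT enzyme in lysis buffer incubated 1 h at 37 °C. Product captured on streptavidin, detected with anti-DIG-peroxidase and ABTS substrate, and read at 405 nm. Percent inhibition calculated against a no-inhibitor sample.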

[2] = system: Human immunodeficiency virus 1; test: Antiviral activity against R5 tropic Human immunodeficiency virus 1 ADA5 subtype B infected in human TZM-bl cells assessed as reduction in virus-induced cytopathic effect after 48 hrs by luminescence assay; type: functional, organism-based; details: Human immunodeficiency virus 1, ADA5 subtype B, TZM-bl, 48 h; read-out: EC50
Method in brief: (§1)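 TZM-bl cells (HeLa-derived; CD4, CXCR4, CCR5; LTR-driven luciferase) seeded 1×10^4/well, left overnight at 37 °C, 5% CO2, then infected with 400 TCID50 virus for 2 h. Serial compound dilutions added in duplicate, only at levels giving >50% viability. […] Mean of two independent assays; nevirapine as positive control.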

[3] = Selectivity index, ratio of CC50 for human TZM-bl cells to EC50 for R5 tropic Human immunodeficiency virus 1 VB59 subtype C; type: toxicity, cell-based; details: read-out: Ratio CC50/EC50
[4] = Selectivity index, ratio of CC50 for human TZM-bl cells to EC50 for X4 tropic Human immunodeficiency virus 1 UG070 subtype D; type: toxicity, cell-based; details: read-out: Ratio CC50/EC50
[5] = Selectivity index, ratio of CC50 for human TZM-bl cells to EC50 for R5 tropic Human immunodeficiency virus 1 ADA5 subtype B; type: toxicity, cell-based; details: read-out: Ratio CC50/EC50
[6] = Selectivity index, ratio of CC50 for human TZM-bl cells to EC50 for X4 tropic Human immunodeficiency virus 1 3B subtype B; type: toxicity, cell-based; details: read-out: Ratio CC50/EC50
[7] = system: Human immunodeficiency virus 1; test: Antiviral activity against X4 tropic Human immunodeficiency virus 1 3B subtype B infected in human TZM-bl cells assessed as reduction in virus-induced cytopathic effect after 48 hrs by luminescence assay; type: functional, organism-based; details: Human immunodeficiency virus 1, 3B subtype B, TZM-bl, 48 h; read-out: EC50; method in brief: as §1
[8] = system: Human immunodeficiency virus 1; test: Antiviral activity against X4 tropic Human immunodeficiency virus 1 UG070 subtype D infected in human TZM-bl cells assessed as reduction in virus-induced cytopathic effect after 48 hrs by luminescence assay; type: functional, organism-based; details: Human immunodeficiency virus 1, UG070 subtype D, TZM-bl, 48 h; read-out: EC50; method in brief: as §1
[9] = Cytotoxicity against human TZM-bl cells after 48 hrs by MTT assay; type: cell-based
Method in brief: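 TZM-bl cells seeded 1×10^4/well and left overnight at 37 °C, 5% CO2. Medium then replaced with a two-fold dilution series of compound in quadruplicate. […] Mean of three independent assays.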

[10] = system: Human immunodeficiency virus 1; test: Antiviral activity against R5 tropic Human immunodeficiency virus 1 VB59 subtype C infected in human TZM-bl cells assessed as reduction in virus-induced cytopathic effect after 48 hrs by luminescence assay; type: functional, organism-based; details: Human immunodeficiency virus 1, VB59 subtype C, TZM-bl, 48 h; read-out: EC50; method in brief: as §1

inhibition [1]	EC50 [2]	EC50 [7]	EC50 [8]	EC50 [10]	SMILES	selectivity ratio [3]	selectivity ratio [4]	selectivity ratio [5]	selectivity ratio [6]	CC50 at 48 h [9]
82.9%	0.31 µM	0.25 µM	0.53 µM	0.48 µM	COc1cc(OC)nc(N2C(=O)CSC2c2c(F)cccc2F)n1 (stereo not given)	161	144	250	310	77.5 µM
64.7%	16.2 µM	17.3 µM	24.4 µM	16.8 µM	O=C1CSC(c2c(F)cccc2F)N1Nc1ccccn1 (stereo not given)	5.36	3.69	5.56	5.19	90.1 µM
81.8%	0.7 µM	0.35 µM	0.5 µM	0.77 µM	Cc1cc(N2C(=O)CSC2c2c(F)cccc2F)nc(C)c1Br (stereo not given)	87.2	134	95.9	192	67.1 µM
97.4%	1.85 µM	0.99 µM	1.17 µM	1.7 µM	O=C1CSC(c2c(Cl)cccc2Cl)N1Nc1ccccn1 (stereo not given)	87.6	127	80.5	150	149 µM
30.4%	74.2 µM	53.6 µM	106 µM	80.1 µM	N#Cc1ccc(C2SCC(=O)N2c2ccc(C#N)cn2)cc1 (stereo not given)	1.59	1.2	1.71	2.38	128 µM
